Results reported in ChEMBL document CHEMBL4406884, “An anthrone-based Kv7.2/7.3 channel blocker with improved properties for the investigation of psychiatric and neurodegenerative disorders” (Bioorg Med Chem Lett, 2019).
Values after ≈ are worked out from the molar mass of the structure shown.

Columns and labels:
[1] = target: Voltage-gated potassium channel, KQT; KCNQ2(Kv7.2)/KCNQ3(Kv7.3) (Homo sapiens) (UniProt O43526+O43525); assay: Inhibition of Kv7.2/7.3 in human tsA201 cells assessed as effect on channel currents at -60 mV holding potential at 1.5 uM by whole cell patch clamp assay relative to control; assay type: cell-based
[2] = target: Potassium voltage-gated channel subfamily KQT member 2 (Homo sapiens, UniProt O43526); assay: Inhibition of Kv7.2 in human HEK293 cells incubated for 1 hr by thallium flux assay; assay type: cell-based
Sequence of Potassium voltage-gated channel subfamily KQT member 2 (O43526 whole entry): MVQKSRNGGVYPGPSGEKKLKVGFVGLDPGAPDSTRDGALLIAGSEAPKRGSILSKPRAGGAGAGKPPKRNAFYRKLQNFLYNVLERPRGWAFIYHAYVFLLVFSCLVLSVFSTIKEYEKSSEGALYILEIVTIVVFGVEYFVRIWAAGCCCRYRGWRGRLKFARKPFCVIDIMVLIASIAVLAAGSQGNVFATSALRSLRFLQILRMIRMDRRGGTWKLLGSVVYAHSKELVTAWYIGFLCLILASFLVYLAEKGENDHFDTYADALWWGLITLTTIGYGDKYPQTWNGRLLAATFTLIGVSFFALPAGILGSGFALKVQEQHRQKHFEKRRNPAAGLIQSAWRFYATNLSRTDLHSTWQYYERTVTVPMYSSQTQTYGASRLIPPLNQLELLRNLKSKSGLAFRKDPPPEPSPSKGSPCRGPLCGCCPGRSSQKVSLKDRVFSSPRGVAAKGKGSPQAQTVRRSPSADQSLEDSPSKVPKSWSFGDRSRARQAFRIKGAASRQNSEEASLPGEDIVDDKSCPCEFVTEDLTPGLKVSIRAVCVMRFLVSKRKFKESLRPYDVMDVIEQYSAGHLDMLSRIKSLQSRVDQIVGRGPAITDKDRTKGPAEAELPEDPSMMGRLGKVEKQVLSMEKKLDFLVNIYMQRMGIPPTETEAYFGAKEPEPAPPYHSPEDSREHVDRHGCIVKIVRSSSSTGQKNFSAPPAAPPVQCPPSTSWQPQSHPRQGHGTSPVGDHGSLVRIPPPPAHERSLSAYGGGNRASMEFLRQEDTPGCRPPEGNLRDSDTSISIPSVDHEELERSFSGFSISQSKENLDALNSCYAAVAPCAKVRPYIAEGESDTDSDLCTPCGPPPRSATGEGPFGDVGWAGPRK
Procedure, shortened: (§1)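 HEK-293 cells stably expressing KCNQ2 or hERG were plated overnight, then loaded with Thallos AM dye for 1 h at 22 °C. Compounds (10-point, 3-fold dilutions) were added for 5 min, then Tl₂SO₄/K-gluconate stimulus, read at 1 Hz. F/F0 was vehicle-subtracted and initial slopes fit to a four-parameter logistic. Triplicate wells; mean of three independent experiments.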

CYP3A4 [3] = target: T1, CYP3A4 (Homo sapiens, UniProt P08684); assay: Inhibition of CYP3A4 (unknown origin) at 50 uM using DBOMF as substrate measured for each min for 6 mins by fluorescence based assay relative to control; assay type: ADME; details: probe DBOMF
T1 sequence (P08684 whole entry): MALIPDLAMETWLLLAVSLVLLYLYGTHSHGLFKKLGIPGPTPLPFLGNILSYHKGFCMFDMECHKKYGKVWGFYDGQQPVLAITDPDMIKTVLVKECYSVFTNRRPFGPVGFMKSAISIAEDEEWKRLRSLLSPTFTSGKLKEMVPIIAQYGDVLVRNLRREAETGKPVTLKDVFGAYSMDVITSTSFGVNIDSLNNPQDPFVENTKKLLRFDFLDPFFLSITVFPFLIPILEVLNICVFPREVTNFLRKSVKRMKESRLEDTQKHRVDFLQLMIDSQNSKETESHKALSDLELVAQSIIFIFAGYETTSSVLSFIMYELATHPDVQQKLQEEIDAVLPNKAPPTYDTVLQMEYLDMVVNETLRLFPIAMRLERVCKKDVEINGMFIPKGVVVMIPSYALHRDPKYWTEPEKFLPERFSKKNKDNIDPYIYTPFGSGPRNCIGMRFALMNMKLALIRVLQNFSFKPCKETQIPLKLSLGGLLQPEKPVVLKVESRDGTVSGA

[4] = Metabolic stability in human liver microsomes assessed as percent remaining […] incubated for 1 hr by LC/MS analysis; assay type: ADME, Microsome
Procedure, shortened: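 Compound at 10 μM final (from 1 mM DMSO stock) pre-incubated 5 min at 37 °C with NADPH regenerating system in phosphate buffer pH 7.4. Started with human liver microsomes (0.5 mg/mL protein). After 1 h, triplicate aliquots quenched in cold acetonitrile with internal standard. Percent remaining by LC-MS/MS peak-area ratio to internal standard.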

[5] = Stability in 1:1 MeCN:0.2N aq. HCl assessed as percent remaining at 0.3 mM and 60 degC incubated for 24 hrs by LC/MS analysis; assay type: physicochemical; details: for remaining at 24 h, 300 µM: 1:1 MeCN:0.2N aq; call rule not given here. HCl, read-out: Stability
Procedure, shortened: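 Compound in 1:1 CH3CN/0.2 N aqueous HCl with furan-2-carboxylic acid (1 eq) as internal standard, heated at 60 °C. Analysed by LC-MS at set time points. Degradation from UV peak area at 254 nm relative to the internal standard.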

[6] = Kinetic solubility in […] % DMSO/water at 3.2 uM to 100 uM incubated for 18 hrs by spectrometry; assay type: physicochemical; details: for solubility kinetic at 18 h: […] DMSO/water, read-out: Kinetic_solubility
HepG2 = assay: Cytotoxicity against human HepG2 cells assessed as reduction in cell viability incubated for 18 hrs by celltiter-glo assay; details: hepg2, 18 h
HEK293 = assay: Cytotoxicity against human HEK293 cells assessed as reduction in cell viability incubated for 18 hrs by celltiter-glo assay; details: hek293, 18 h
[7] = target: T2, Alpha-1A adrenergic receptor (Homo sapiens, UniProt P35348); assay: Inhibition of alpha1A adrenergic receptor (unknown origin)
T2 sequence (P35348 whole entry): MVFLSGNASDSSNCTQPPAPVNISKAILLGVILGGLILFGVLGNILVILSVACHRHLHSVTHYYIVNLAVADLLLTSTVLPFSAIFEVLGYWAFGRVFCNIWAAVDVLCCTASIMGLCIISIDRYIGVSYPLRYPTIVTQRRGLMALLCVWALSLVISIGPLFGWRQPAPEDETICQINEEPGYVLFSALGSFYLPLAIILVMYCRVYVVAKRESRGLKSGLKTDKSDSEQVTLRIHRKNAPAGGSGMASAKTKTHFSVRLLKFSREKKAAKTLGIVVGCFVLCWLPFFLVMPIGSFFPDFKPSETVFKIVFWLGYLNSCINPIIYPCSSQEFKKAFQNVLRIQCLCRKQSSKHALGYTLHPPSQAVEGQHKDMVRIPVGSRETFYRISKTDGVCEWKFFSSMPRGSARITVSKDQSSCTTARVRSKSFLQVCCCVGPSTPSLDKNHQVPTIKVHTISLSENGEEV

[8] = target: T3, Alpha-1A adrenergic receptor (Homo sapiens) (UniProt P35348); assay: Binding affinity to alpha1A adrenergic receptor (unknown origin) at 10 uM relative to control
T3 sequence (whole entry): T2 sequence (P35348 whole entry)

[9] = target: Adrenergic receptor alpha-1 (Homo sapiens) (UniProt P35348+P25100+P35368); assay: Binding affinity to alpha1 adrenergic receptor (unknown origin) at 10 uM relative to control; assay type: protein assay
Sequence of Adrenergic receptor alpha-1 (Homo sapiens) (P25100 whole entry, looked up, one chain of several): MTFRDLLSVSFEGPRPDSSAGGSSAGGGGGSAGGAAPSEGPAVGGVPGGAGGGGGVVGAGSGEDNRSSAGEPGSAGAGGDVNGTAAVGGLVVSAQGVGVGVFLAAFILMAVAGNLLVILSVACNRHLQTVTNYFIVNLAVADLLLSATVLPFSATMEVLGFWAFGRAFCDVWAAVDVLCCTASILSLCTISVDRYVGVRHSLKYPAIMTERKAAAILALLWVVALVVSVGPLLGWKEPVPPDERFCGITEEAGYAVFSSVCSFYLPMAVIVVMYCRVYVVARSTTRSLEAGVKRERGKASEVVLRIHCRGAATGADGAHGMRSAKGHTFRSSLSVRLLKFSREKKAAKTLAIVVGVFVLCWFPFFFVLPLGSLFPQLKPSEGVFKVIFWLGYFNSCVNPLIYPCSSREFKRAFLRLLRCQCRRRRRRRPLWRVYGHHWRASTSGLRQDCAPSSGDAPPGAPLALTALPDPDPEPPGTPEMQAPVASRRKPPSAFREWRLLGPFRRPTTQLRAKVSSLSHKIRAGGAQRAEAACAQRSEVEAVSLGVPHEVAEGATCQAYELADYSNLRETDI
Sequence of Adrenergic receptor alpha-1 (Homo sapiens) (P35368 whole entry, looked up, one chain of several): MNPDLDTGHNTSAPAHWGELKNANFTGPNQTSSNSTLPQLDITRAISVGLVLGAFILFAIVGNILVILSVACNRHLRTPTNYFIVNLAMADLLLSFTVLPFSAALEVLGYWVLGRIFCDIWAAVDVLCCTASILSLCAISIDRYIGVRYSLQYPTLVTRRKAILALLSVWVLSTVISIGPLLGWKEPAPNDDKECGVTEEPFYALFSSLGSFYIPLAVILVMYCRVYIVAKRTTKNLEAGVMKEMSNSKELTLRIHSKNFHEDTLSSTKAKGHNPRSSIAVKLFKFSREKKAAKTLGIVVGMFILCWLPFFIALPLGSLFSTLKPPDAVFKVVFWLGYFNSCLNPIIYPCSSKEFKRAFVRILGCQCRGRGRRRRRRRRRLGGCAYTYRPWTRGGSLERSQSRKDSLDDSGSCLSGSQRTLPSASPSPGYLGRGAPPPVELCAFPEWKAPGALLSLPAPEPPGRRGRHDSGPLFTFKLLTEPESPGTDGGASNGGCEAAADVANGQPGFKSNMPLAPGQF

CYP3A4 [10] = target: T1, CYP3A4; assay: Inhibition of CYP3A4 (unknown origin) at 10 uM using DBOMF as substrate measured for each min for 6 mins by fluorescence based assay relative to control; assay type: ADME; details: probe DBOMF
Procedure, shortened: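 Vivid CYP3A4 Green assay in PBS pH 7.2 with NADP+ regeneration system. Final levels: 5 nM CYP3A4, 2 μM DBOMF substrate, 100 μM NADP+, 10 μM compound. Fluorescence (ex 490/em 520 nm) read every minute for 6 min, four wells per compound.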

D(3) dopamine receptor [11] = target: T4, D(3) dopamine receptor (Homo sapiens, UniProt P35462); assay: Inhibition of D3 receptor (unknown origin)
T4 sequence (P35462 whole entry): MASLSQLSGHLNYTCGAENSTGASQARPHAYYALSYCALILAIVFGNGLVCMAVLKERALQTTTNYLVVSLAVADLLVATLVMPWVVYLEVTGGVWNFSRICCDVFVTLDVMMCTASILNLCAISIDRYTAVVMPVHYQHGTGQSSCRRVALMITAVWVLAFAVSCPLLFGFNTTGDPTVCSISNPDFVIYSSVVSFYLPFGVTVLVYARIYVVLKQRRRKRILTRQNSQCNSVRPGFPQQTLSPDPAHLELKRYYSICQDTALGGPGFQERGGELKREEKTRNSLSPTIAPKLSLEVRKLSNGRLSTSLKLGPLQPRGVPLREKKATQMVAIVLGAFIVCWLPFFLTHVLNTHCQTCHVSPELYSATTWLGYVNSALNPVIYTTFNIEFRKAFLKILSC

D(3) dopamine receptor [12] = target: T4, D(3) dopamine receptor; assay: Binding affinity to D3 receptor (unknown origin) at 10 uM relative to control
[13] = target: Voltage-gated inwardly rectifying potassium channel KCNH2 (Homo sapiens, UniProt Q12809); assay: Inhibition of ERG in human HEK293 cells incubated for 1 hr by thallium flux assay; assay type: cell-based; procedure, shortened: as §1
Sequence of Voltage-gated inwardly rectifying potassium channel KCNH2 (Q12809 whole entry): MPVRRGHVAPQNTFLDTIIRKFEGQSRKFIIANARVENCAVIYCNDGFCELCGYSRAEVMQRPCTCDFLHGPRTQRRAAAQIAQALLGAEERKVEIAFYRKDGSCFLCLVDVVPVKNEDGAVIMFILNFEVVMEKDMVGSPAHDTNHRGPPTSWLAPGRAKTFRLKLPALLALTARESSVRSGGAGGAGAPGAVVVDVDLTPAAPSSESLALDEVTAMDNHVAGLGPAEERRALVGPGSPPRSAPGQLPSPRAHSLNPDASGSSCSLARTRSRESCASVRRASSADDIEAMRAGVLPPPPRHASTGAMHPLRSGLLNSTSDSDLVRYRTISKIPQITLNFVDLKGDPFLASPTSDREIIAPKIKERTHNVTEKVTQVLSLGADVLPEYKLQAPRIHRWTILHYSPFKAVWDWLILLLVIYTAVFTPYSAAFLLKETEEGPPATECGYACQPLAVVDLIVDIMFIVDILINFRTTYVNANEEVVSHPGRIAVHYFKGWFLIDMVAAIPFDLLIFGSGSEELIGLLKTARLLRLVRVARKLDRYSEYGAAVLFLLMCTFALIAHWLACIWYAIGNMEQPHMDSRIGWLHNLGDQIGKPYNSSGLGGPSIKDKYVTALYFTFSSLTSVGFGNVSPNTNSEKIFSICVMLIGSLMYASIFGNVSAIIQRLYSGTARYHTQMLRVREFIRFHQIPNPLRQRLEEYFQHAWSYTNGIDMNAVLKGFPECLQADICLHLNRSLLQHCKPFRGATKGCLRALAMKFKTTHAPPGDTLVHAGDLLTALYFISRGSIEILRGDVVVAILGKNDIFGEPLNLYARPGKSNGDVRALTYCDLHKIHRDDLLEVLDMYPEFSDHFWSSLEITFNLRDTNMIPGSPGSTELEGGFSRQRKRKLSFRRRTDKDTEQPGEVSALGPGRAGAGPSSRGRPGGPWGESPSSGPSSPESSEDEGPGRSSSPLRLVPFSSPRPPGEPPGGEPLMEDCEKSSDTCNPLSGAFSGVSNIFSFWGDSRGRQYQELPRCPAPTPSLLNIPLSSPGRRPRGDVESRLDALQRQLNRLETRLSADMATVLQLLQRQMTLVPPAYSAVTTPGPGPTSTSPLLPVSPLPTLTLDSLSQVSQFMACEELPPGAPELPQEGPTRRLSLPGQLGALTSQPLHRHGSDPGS

Question: Which inhibition [1] does the source give for `O=C1c2ccccc2C(Cc2ccnc(F)c2)(Cc2ccnc(F)c2)c2ccccc21` here?
Answer: The inhibition was 31%.

Question: What about the IC50 [2] of the same compound?
Answer: The IC50 was 0.048 µM.

Question: And the inhibition at 0.1 h, 50 µM (CYP3A4 [3])?
Answer: The inhibition at 0.1 h, 50 µM was 82%.

Question: And the Stability [4]?
Answer: Its Stability is 97%.

Question: And the Stability ([5]; buffer, 24 h, 300 µM)?
Answer: Its Stability is 83%.

Question: And the solubility kinetic at 18 h [6]?
Answer: Its solubility kinetic at 18 h is 27 µM (≈ 11.1 µg/mL).

Question: What about the CC50 (HepG2) of the same compound?
Answer: The CC50 was 132 µM.

Question: What about the CC50 (HEK293) of the same compound?
Answer: Its CC50 is 77 µM.

Question: What about the Ki [7] of the same compound?
Answer: Its Ki is 1.1 to 3.1 µM.

Question: And the Activity [8]?
Answer: The Activity was greater than 30%.

Question: What about the Activity [9] of the same compound?
Answer: The Activity was greater than 30%.

Question: What about the inhibition at 0.1 h, 10 µM (CYP3A4 [10]) of the same compound?
Answer: The inhibition at 0.1 h, 10 µM was 79%.

Question: What does the source list for `O=C1c2ccccc2C(Cc2ccnnc2)(Cc2c(F)cncc2F)c2ccccc21`?
Answer: inhibition [1]: 73%; IC50 [2]: 0.16 µM; Stability [4]: 84%; remaining at 24 h, 300 µM [5]: > 99%; Kinetic_solubility ([6]; buffer, 18 h, 3.2 µM): 27 µM; CC50 (HepG2): > 150 µM; CC50 (HEK293): > 150 µM; Ki (D(3) dopamine receptor [11]): > 10 µM; Activity [9]: > 30%; Activity (D(3) dopamine receptor [12]): > 30%; inhibition at 0.1 h, 10 µM (CYP3A4 [10]): 90%

Question: Which inhibition [1] does the source give for `O=C1c2ccccc2C(Cc2ccncc2)(Cc2ccncc2)c2ccccc21` here?
Answer: Its inhibition is 81%.

Question: What about the IC50 [2] of the same compound?
Answer: The IC50 was 0.055 µM.

Question: What about the solubility kinetic at 18 h [6] of the same compound?
Answer: The solubility kinetic at 18 h was 27 µM (≈ 10.2 µg/mL).

Question: Which inhibition [1] does the source give for `Cc1cc(CC2(Cc3ccnc(C)c3)c3ccccc3C(=O)c3ccccc32)ccn1` here?
Answer: The inhibition was 33%.

Question: And the IC50 [2]?
Answer: The IC50 was 0.54 µM.

Question: And the IC50 [13]?
Answer: Its IC50 is “Not Active”.

Question: And the inhibition at 0.1 h, 50 µM (CYP3A4 [3])?
Answer: The inhibition at 0.1 h, 50 µM was 92%.

Question: For `O=C1c2ccccc2C(Cc2ccnnc2)(Cc2ccnnc2)c2ccccc21`, which inhibition [1] is on record?
Answer: The inhibition was 12%.

Question: What about the IC50 [2] of the same compound?
Answer: The IC50 was 10 µM.

Question: What about the IC50 [13] of the same compound?
Answer: The IC50 was “Not Active”.

Question: What about the inhibition at 0.1 h, 50 µM (CYP3A4 [3]) of the same compound?
Answer: The inhibition at 0.1 h, 50 µM was 28%.

Question: Which inhibition [1] does the source give for `O=C1c2ccccc2C(Cc2ccnc(C(F)(F)F)c2)(Cc2ccnc(C(F)(F)F)c2)c2ccccc21` here?
Answer: The inhibition was 6%.

Question: And the IC50 [2]?
Answer: The IC50 was 5.6 µM.

Question: And the IC50 [13]?
Answer: Its IC50 is “Not Active”.

Question: And the inhibition at 0.1 h, 50 µM (CYP3A4 [3])?
Answer: Its inhibition at 0.1 h, 50 µM is 95%.

Question: Which inhibition [1] does the source give for `O=C1c2ccccc2C(Cc2c(F)cncc2F)(Cc2c(F)cncc2F)c2ccccc21` here?
Answer: Its inhibition is 65%.

Question: What about the IC50 [2] of the same compound?
Answer: The IC50 was 0.2 µM.

Question: And the inhibition at 0.1 h, 50 µM (CYP3A4 [3])?
Answer: Its inhibition at 0.1 h, 50 µM is 97%.

Question: And the remaining at 24 h, 300 µM [5]?
Answer: The remaining at 24 h, 300 µM was greater than 99%.
